Here are results for one compound from ChEMBL document CHEMBL4673181, “An investigation of the antileishmanial properties of semi-synthetic saponins” (RSC Med Chem, 2020).

The inhibition is the percentage by which the read-out fell short of the control.

Data set [1] relates to Leishmania mexicana. Kind of data set: Antileishmanial activity against axenic amastigote stage of Leishmania mexicana (MNYC/BZ/62/M379) infected in mouse RAW264.7 cells assessed as induction of parasite killing incubated for 24 hrs by alamar blue dye based fluorescence analysis. The format is functional. Summed up:
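RAW264.7 cells seeded at 2.5x10⁵ mL⁻¹ in DMEM with 10% HIFBS for 24 h at 37 °C, 5% CO₂, then infected with axenic amastigotes at 25x10⁵ mL⁻¹ in DMEM with 2% HIFBS for 24 h. Washed 5x, compound added for 24 h. Cells lysed with 0.05% SDS, then grown in Schneider's (pH7, 15% HIFBS) 48 h at 26 °C. alamarBlue 4 h, fluorescence 560/600 nm. Triplicate, three occasions.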
(In general: Resazurin is reduced to fluorescent resorufin, in cell work by metabolically active cells.)

Data set [2] in a line: Selectivity index, ratio of ED50 for mouse RAW264.7 cells to ED50 for antileishmanial activity against axenic amastigote stage of Leishmania mexicana (MNYC/BZ/62/M379). The settings on record: read-out: Ratio ED50. The format is toxicity. Summed up:
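Selectivity index calculated as EC₅₀ in RAW macrophages (24 h alamarBlue cytotoxicity assay) divided by EC₅₀ against axenic L. mexicana amastigotes.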

The nature of data set [3]: Cytotoxicity against mouse RAW264.7 cells assessed as induction of cell killing incubated for 24 hrs by alamar blue dye based fluorescence analysis. The settings on record: read-out: ED50. An outline of the steps: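 Mouse macrophages seeded at 2.5×10^5 mL⁻¹ in DMEM/10% HIFBS, 24 h at 37 °C, 5% CO₂. Then washed and held 24 h in DMEM/2% HIFBS. Compounds 100 μM to 0.41 μM in 2% HIFBS medium for 24 h. alamarBlue 4 h, then fluorescence at 560/600 nm. Cycloheximide (50 μM) positive, DMSO negative control. EC₅₀ derived.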

Data set [4] has as its system Leishmania mexicana. The data set can be described thus: Antileishmanial activity against axenic amastigote stage of Leishmania mexicana (MNYC/BZ/62/M379) assessed as inhibition of parasite proliferation at 50 uM incubated for 24 hrs by alamar blue dye based fluorescence analysis. The format is functional. Summed up:
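Primary single-point screen at 50 μM, in duplicate. Axenic L. mexicana amastigotes at 4x10⁵ mL⁻¹ incubated with compound 24 h at 33 °C in sealed plates, then alamarBlue for a further 24 h at the same temperature. Viability read by fluorescence at 560/600 nm against amphotericin B (50 μM) and DMSO controls.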

Data set [5] relates to Leishmania mexicana. The data set can be described thus: Antileishmanial activity against axenic amastigote stage of Leishmania mexicana (MNYC/BZ/62/M379) assessed as induction of parasite killing incubated for 24 hrs by alamar blue dye based fluorescence analysis. Type of data set: functional. The settings on record: read-out: ED50 (the source's name). Summed up: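 L. mexicana axenic amastigotes (from promastigotes by pH/temperature shift; Schneider's with 20% HIFBS) at 4x10⁵ mL⁻¹, exposed to three-fold dilutions from 50 μM to 0.21 μM for 24 h at 33 °C in sealed plates. alamarBlue then added for another 24 h, fluorescence read at 560/600 nm. Amphotericin B (50 μM) positive, DMSO negative control. Duplicates on four occasions, EC₅₀ fitted.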

With `CC1(C)CC[C@]2(C(=O)O)CC[C@]3(C)C(=CC[C@@H]4[C@@]5(C)CC[C@H](OC(=O)CCC(=O)O)[C@@](C)(COC(=O)CCC(=O)O)[C@@H]5CC[C@]43C)[C@@H]2C1`, the ED50 with Leishmania mexicana [1] was over 50 µM. The selectivity ratio in data set [2] was over 44. Moreover, in data set [3], the CC50 at 24 h is over 100 µM. The inhibition at 50 µM with Leishmania mexicana [4] was at least 95%. In addition, the EC50 with Leishmania mexicana [5] amounted to 2.3 µM.
